# Assay results collected from several papers.
# Compare with care: the assays were run in different laboratories.
# Target: NUAK family SNF1-like kinase 1 (NUAK1, Homo sapiens, UniProt O60285)
# Observed: enzyme activity
# Mode: inhibitor
# One construct used (O60285 1-661): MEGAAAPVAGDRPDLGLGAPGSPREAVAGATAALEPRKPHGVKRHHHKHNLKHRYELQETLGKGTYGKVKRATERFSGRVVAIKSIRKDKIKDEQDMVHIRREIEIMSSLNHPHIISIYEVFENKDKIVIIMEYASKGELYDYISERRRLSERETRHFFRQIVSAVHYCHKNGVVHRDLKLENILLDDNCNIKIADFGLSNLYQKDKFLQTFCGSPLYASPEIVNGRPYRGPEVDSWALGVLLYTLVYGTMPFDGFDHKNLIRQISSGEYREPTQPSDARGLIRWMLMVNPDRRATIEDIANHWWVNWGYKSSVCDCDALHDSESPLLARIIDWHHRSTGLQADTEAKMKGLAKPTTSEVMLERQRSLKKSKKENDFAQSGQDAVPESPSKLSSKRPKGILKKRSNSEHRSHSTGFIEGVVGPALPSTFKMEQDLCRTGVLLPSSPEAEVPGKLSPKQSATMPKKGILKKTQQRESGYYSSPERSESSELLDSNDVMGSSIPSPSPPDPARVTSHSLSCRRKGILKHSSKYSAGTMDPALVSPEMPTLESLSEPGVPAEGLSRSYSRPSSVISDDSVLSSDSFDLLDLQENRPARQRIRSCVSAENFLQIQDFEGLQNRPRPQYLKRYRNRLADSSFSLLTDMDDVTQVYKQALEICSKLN
Structure (SMILES),method,tested at,remaining activity
CC(C)(C)c1nc(-c2cccc(NS(=O)(=O)c3c(F)cccc3F)c2F)c(-c2ccnc(N)n2)s1,radiometric,1 µM,101%
O=C(Nc1cccc(Nc2ncc(Br)c(NCCc3cnc[nH]3)n2)c1)N1CCCC1,radiometric,1 µM,1%
COc1cc(Nc2cnc(C#N)c(O[C@H](C)CN(C)C)n2)ncc1-c1cnn(C)c1,radiometric,10 µM,7%
O=C(Nc1cnn(-c2csc(C(=O)NC3COC3)c2)c1)Nc1ccccc1Cl,,5 µM,97.9%
Cc1cnc(NC2CCOCC2)nc1-n1cnc(C(=O)NC(CN)c2cc(F)cc(Cl)c2)c1 (stereo not drawn),radiometric,1 µM,67%
Cn1c(=O)n(-c2ccc(C(C)(C)C#N)cc2)c2c3cc(-c4cnc5ccccc5c4)ccc3ncc21,,10 µM,44%
COc1cc(Cl)c(C(=O)N[C@@H](CN[C@H]2CC[C@@H](N)CC2)Cc2ccc(C#N)cc2)cc1-c1ccc(CN[C@H](C)c2ccc(C)cc2)o1,,1 µM,92%
Cc1ccc(C(=O)Nc2ccc(CN3CCN(C)CC3)c(C(F)(F)F)c2)cc1C#Cc1cnc2cccnn12,,23.5 nM,85%
NS(=O)(=O)c1ccc(CNc2nc(Nc3cccc(NC(=O)N4CCCC4)c3)ncc2C2CC2)cc1,radiometric,1 µM,89%
Oc1cccc(-c2nc(N3CCOCC3)c3oc4ncccc4c3n2)c1,,10 µM,98%
Cc1nn(CC(F)(F)F)cc1Nc1nccc(NCCCNC(=O)C2CCC2)n1,radiometric,1 µM,86%
CC(C)(O)[C@H]1CC[C@H](Nc2ccc3ncc(-c4cccc(C(F)(F)F)c4)n3n2)CC1,,1 µM,72%
NS(=O)(=O)c1ccc(CNc2nc(Nc3cccc(CN4CCOCC4)c3)ncc2C2CC2)cc1,radiometric,1 µM,83%
CC(C)(C)c1nc2c(s1)c1nc(N)ncc1c1ccc(NS(=O)(=O)c3c(F)cccc3F)c(F)c12,radiometric,1 µM,95%
Cc1sc(C(=O)NC2COC2)cc1-n1cc(NC(=O)Nc2c(F)cccc2Cl)cn1,,10 µM,96.9%
